# Hits are enriched below; roughly 1.5% of the tested compounds scored in any of these assays.
# MsrA act: activates bovine MsrA enzyme. purified bovine MsrA, absorbance read-out. activation, % at 10.6 µM. actives 0.3% (n = 360,000). AID 602163; in the data active = activation above about 7.5%;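 also: 0% = vehicle and 100% = reference activator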
# MsrA inh: inhibitors of bovine MsrA; inhibition, % at 15.5 µM; AID 651718; purified bovine MsrA, absorbance read-out; actives 0.75% (n = 360,000);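 also: 0% = vehicle wells with enzyme and 100% = reference inhibitor wells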
# TbMetRS inhib: blocks T. brucei methionyl-tRNA synthetase activity; purified T. brucei MetRS, ATP depletion, Kinase-Glo luminescence; inhibition, % at 11.9 µM; actives 0.4% (n = 360,000); AID 624268;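 active = inhibition above a per-plate cutoff of the control wells' mean inhibition plus 3 SD, cut at about 5.5% in these data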;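 also: 0% = DMSO wells median and 100% = median of wells with control inhibitor compound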
#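 Material: T. brucei methionyl-tRNA synthetase, purified; reagent: substrates ATP, L-methionine and bulk Escherichia coli tRNA; dosing: 11.9 µM single point; timing: 15 min plus 2 h at 25 °C; detection: luminescence of leftover ATP; evaluation: % inhibition; control set: DMSO-only wells as low control; replicates: singlicate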
# proCasp7 act: counter-screen for procaspase-3 activators: activators of human procaspase-7; P55210; recombinant procaspase-7, Ac-DEVD-pNA absorbance 405 nm; D23A/D198A/D206A triple mutant, cannot self-cleave; scale: DMSO 0, 5 µM enzyme 100; activation, % at 8.5 µM; actives 0.093% (n = 330,000); AID 463210;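 active = percent activation above the screen-wide mean plus 3 SD, cut at about 25% in these data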
# Target sequence (P55210 whole entry D23A/D198A/D206A): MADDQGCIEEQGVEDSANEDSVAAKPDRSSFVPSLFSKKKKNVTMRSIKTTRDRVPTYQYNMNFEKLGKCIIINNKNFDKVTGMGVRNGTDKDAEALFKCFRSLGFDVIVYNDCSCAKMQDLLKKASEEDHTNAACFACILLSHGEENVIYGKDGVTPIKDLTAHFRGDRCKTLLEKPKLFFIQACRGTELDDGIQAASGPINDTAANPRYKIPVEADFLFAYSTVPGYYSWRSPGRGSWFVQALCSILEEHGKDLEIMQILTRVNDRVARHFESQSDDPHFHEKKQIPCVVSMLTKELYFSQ
#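 Test system: Procaspase-7 triple mutant (PC-7 D3A). Also added: Ac-DEVD-pNA substrate, 400 µM as added. Schedule: 1 h enzyme–compound preincubation and 2 h substrate reaction, both 25 °C. Signal: p-Nitroaniline absorbance at 405 nm, read at 0 and 120 min. Control set: low DMSO alone, high DMSO plus 5 µM PC-7.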
# procasp3 activ: activators of human procaspase-3; P42574; recombinant procaspase-3 D3A, Ac-DEVD-pNA absorbance 405 nm; activation, % at 8.5 µM; actives 0.11% (n = 330,000);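 active = activation above the mean of all tested compounds plus 3 SD, cut at about 21% in these data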;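 also: 0% = DMSO alone and 100% = DMSO wells spiked with extra 5 µM PC-3 D3A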
# Target sequence (P42574 whole entry D9A/D28A/D175A): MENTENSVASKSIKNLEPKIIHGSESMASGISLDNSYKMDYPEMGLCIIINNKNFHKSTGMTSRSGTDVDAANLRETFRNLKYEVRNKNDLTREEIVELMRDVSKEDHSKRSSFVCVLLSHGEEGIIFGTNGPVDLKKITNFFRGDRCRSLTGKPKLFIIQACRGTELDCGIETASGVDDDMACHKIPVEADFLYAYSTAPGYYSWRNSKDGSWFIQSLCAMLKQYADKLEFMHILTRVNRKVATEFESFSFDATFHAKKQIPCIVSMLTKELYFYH
#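 Evaluation: percent activation relative to control range; Material: Procaspase-3 D3A mutant, all three cleavage aspartates alanine; Compound: single dose, 8.5 µM nominal compound, 0.8% DMSO; Replication: one well per compound; Signal: absorbance at 405 nm, 0 and 120 min; Schedule: 1 h preincubation plus 2 h reaction at 25 °C.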
# MsrA inh confirm: confirmation of bovine MsrA inhibitors; purified bovine MsrA, absorbance read-out; shares compounds with MsrA inh; actives 41% (n = 2,300); AID 651822; inhibition, % at 15.5 µM;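 also: coupled to thioredoxin reductase with NADPH and selenocystamine and DMSO as substrate; 0% = vehicle only and 100% = full effect of reference inhibitor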
# The depositor's hits bear a star; x = not tested or not shown. Rule as the data show it, unless noted: active = inhibition above about 4.5%; inactive = the rest.
SMILES,MsrA act,MsrA inh,TbMetRS inhib,proCasp7 act,procasp3 activ,MsrA inh confirm
COc1ccc(/C=C(/C#N)C(=O)Nc2cccc(C)c2C)cc1C(=O)O,-3.6,-0.4,-0.9,-3.0,-2.2,x
CC(C)OC(=O)/C(=C/c1ccc2c(c1)c1ccccc1n2C)NC(=O)c1ccccc1,-12.8,4.8*,-1.4,14.6,3.3,2.5
O=c1/c(=C/c2ccco2)sc2n1CN(c1cccc(Br)c1)CN=2,7.4,5.2*,0.7,-9.8,7.3,2.3
O=C(NC(Cc1c[nH]c2ccccc12)C(=O)O)c1cccc(S(=O)(=O)N2CCCCC2)c1 (centres undefined),-6.5,-0.1,-0.2,x,x,x
O=C(C=Cc1ccc(OCc2ccccc2)cc1)c1c(F)cccc1F,x,0.6,x,x,x,x
Oc1ccc(/C=N\Nc2nncc(-c3ccccc3)n2)cc1,-4.5,5.8*,0.4,8.5,7.8,2.8
COc1ccc2c(c1)c(C(=O)N/N=C/c1ccccc1Cl)c(C)n2C,-2.8,0.3,0.2,0.7,6.8,x
Nc1ccc(-c2cnc(-c3ccc(N)cc3)nc2)cc1,-6.5,8.6*,-0.5,-3.1,-6.8,7.6*
Cc1ccccc1-c1ccc2c(c1)[C@@H]1C[C@H](N(C)C(=O)c3ccco3)[C@H]([C@H](C)O)CN1CC2,x,-0.3,x,x,x,x
Cc1c(C(=O)N/N=C/c2cccnc2)sc(N)c1C#N,-3.2,4.7*,-0.2,x,x,3.2
CCOc1cc(S(=O)(=O)NCc2ccco2)c(OCC)cc1-n1cnnn1,-3.0,7.7*,0.5,8.3,-3.6,3.4
c1ccc(Oc2ccccc2-c2cc(NCCc3cccnc3)n3nccc3n2)cc1,-1.5,0.0,0.0,x,x,x
COc1ccc(-c2ccc3c(n2)CCCN3S(=O)(=O)c2ccccc2)cc1,x,0.9,x,x,x,x
Cc1cccc(NS(=O)(=O)c2ccc3[nH]c(=O)oc3c2)c1C,-2.3,-0.5,-0.2,4.0,7.2,x
COC(=O)[C@]12C[C@H](CC(=O)NCc3ccccc3)C(=O)N(Cc3ccccc3)C1=C[C@H](C(C)C)O[C@@H]2C1CC1,x,-0.7,x,x,x,x
CCN(CC)c1ccc(C=Nc2ccc(C)cc2)c(O)c1,-1.8,6.9*,-0.2,2.3,7.9,6.3*
CN1/C(=C/C(=O)C2CC2)C(C)(C)c2ccccc21,-2.5,5.8*,0.4,8.0,5.3,5.1*
CN1C(=O)[C@@]2(O[C@H]3C=CC=CN3C3=C2C(=O)CCC3)c2cc([N+](=O)[O-])ccc21,x,2.1,x,x,x,x
COC(=O)c1c(N)c2ccccc2[nH]c1=O,-4.2,1.8,-0.7,5.0,-6.1,x
CNC(=S)N1N=C(c2ccc(Br)cc2)CC1c1ccc(OC)cc1 (centres undefined),-4.6,5.7*,0.2,-6.7,-3.2,2.9
COc1ccc(Oc2cc(NN3CCCCC3)c([N+](=O)[O-])cc2[N+](=O)[O-])cc1OC,-2.3,4.9*,0.6,5.6,0.4,3.0
O=C(Nc1ccccc1C(=O)NCC1CC1)c1cccs1,x,-0.1,x,x,x,x
CCc1ccc(C(=O)NNC(=S)Nc2ccc(S(N)(=O)=O)cc2)s1,2.3,4.9*,-0.3,3.9,-5.4,2.2
O=C(O)CCNC(=O)/C(=C\C=C\c1ccccc1)NC(=O)c1ccccc1,-5.8,6.8*,0.5,12.3,6.5,4.1
CN1CCN(CC(=O)Nc2cc(N3CCOCC3)ccc2[N+](=O)[O-])CC1,-3.1,4.8*,-0.1,-9.8,-2.8,0.1
SMILES,MsrA act,MsrA inh,TbMetRS inhib,proCasp7 act,procasp3 activ,MsrA inh confirm
CCN(CC)c1ccc(C=Nc2ccccc2)c(O)c1,-3.3,3.5,-1.1,5.4,-0.5,x
CCNC(=O)N1CCN(c2ccc(N3CCN(C(=O)NCC)[C@@H](C)C3)c(C)c2)[C@@H](C)C1,x,-1.1,x,x,x,x
CCc1ccccc1CC1CN(Cc2ccccc2)Cc2ccccc2N1c1ccc(OC)cc1 (centres undefined),x,-0.4,-1.2,x,x,x
C[C@@H]1CN(c2ccc(N3CCNC[C@@H]3C)cc2C#N)C[C@H](C)O1,x,0.8,x,x,x,x
O=C(O)c1ccc2c(=O)n3c(nc2c1)/C(=C/c1cccc(O)c1)CC3,-7.5,5.0*,0.2,0.2,4.8,4.4
CC(C)(C)S(=O)(=O)N1C[C@H]2CC(=O)C(CCO)=C2[C@@H]1CCO,x,-1.0,x,x,x,x
COC(=O)COc1ccc2oc(=O)cc(-c3cc4cccc(OC)c4o3)c2c1,-4.6,7.4*,-0.2,8.1,0.1,15.4*
COC(=O)[C@]12C[C@H](CC(=O)N3CCCCC3)C(=O)N(Cc3ccc4c(c3)OCO4)C1=C[C@H](C(C)(C)C)O[C@@H]2C,x,-0.2,x,x,x,x
Cc1ccc(S(=O)(=O)N2CCN(C(=O)Cc3ccccc3)CC2)cc1C,-0.7,0.8,-0.3,-1.0,3.0,x
Cc1ccc(CNC(=O)c2ccc3c(c2)NC(=O)CS3)cc1,-2.8,2.0,-0.2,1.3,13.7,x
C=CCCN1[C@@H](Cc2ccccc2)COc2ccccc2S1(=O)=O,x,0.3,x,x,x,x
Nc1[nH]c(C(=O)c2ccccc2)c(-c2ccc3ccccc3c2)c1C(=O)NCc1cccc2ccccc12,x,1.8,x,x,x,x
Cc1cc(=O)[nH]c2c(C)cc(S(=O)(=O)Nc3ccc(O)cc3)cc12,-1.5,9.2*,1.9,-2.2,-5.1,4.7*
O=C(N[C@H](C(=O)N1CCC[C@H]1C(=O)NC1CCCC1)C1CCCCC1)C1CCCC1,x,-0.7,x,x,x,x
Cc1nn(C)c(C)c1CN(C)C(=O)C1c2ccccc2Oc2ccccc21,-2.9,0.2,0.0,5.4,5.9,x
CN(C)c1ccc(C(=O)c2ccccc2C(=O)O)c(O)c1,-8.1,6.4*,0.1,5.1,-7.7,5.8*
CSc1ccc(/C=C(\C(=O)O)c2ccc(S(=O)(=O)N3CCCCC3)s2)cc1,-16.1,5.9*,-0.7,3.9,0.0,2.2
Cc1cccc(NC(=O)NCCCCc2ccccc2)c1,-6.5,-0.6,-0.2,2.3,7.9,x
CC(=O)c1ccc(COC(=O)c2cc3ccccc3oc2=O)cc1,-6.0,8.3*,-0.6,-4.3,13.7,3.9
CN(C)CCNC(=O)c1cccc2nc3cccc(F)c3nc12,1.0,1.6,-0.5,x,x,x
Cc1ccc(/C=N\Nc2cn[nH]c(=O)c2Cl)cc1,-5.7,7.8*,-0.6,8.8,-3.6,6.6*
O=c1[nH]ncc(N/N=C/c2ccccc2)c1Cl,-16.1,7.2*,-1.0,5.2,0.5,6.8*
CCOC(=O)N(C)[C@H]1C[C@H]2c3[nH]c4ccccc4c3CCN2C(=O)[C@H]1[C@H](C)O,x,1.4,x,x,x,x
O=C(O)CC/C(=N\Nc1ccc(S(=O)(=O)N2CCCC2)cc1[N+](=O)[O-])c1cccs1,-3.8,4.8*,0.3,x,x,4.5
COc1ccccc1NS(=O)(=O)c1ccc(N/N=C/c2ccccc2OCC(=O)O)c([N+](=O)[O-])c1,-4.3,5.4*,0.0,2.5,-3.1,3.3

# High-throughput results (PubChem)
